Key:
[1] = target: Mast/stem cell growth factor receptor Kit (Homo sapiens, UniProt P10721, V560G); experiment: Inhibition of human cKit V560G mutant by millipore radiometric assay
How it was run: (§1)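 Radiometric profiling against a 278-kinase panel was done with ATP at Km. Half-maximal inhibitory concentrations were then determined for the kinases most inhibited.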

[2] = target: Muscle, skeletal receptor tyrosine-protein kinase (Homo sapiens, UniProt O15146); experiment: Inhibition of human MuSK by millipore radiometric assay; how it was run: as §1
Chain of Muscle, skeletal receptor tyrosine-protein kinase (O15146 whole entry): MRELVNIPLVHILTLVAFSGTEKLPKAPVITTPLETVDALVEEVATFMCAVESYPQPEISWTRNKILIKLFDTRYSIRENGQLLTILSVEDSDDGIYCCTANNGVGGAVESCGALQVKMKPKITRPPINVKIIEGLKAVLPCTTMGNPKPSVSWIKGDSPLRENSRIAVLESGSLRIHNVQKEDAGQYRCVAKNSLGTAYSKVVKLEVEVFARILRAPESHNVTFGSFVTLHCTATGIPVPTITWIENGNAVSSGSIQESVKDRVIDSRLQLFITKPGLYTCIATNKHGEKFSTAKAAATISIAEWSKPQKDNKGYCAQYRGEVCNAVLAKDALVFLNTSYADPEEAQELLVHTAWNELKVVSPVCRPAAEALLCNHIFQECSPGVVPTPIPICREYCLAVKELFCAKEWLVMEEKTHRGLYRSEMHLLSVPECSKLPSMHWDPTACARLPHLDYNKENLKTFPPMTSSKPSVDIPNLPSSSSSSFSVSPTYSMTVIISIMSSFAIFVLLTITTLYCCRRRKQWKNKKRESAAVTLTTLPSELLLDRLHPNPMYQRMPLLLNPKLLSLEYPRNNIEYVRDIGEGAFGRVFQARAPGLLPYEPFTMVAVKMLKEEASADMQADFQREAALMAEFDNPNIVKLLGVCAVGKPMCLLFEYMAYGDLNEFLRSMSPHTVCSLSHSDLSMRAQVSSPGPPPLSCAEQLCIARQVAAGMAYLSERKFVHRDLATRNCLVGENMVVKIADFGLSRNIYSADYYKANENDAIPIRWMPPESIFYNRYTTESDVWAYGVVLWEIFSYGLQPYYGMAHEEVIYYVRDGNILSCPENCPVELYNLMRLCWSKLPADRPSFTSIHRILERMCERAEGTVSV

[3] = system: DU-145; experiment: Cytotoxicity against human DU145 cells after 5 days by sulforhodamine B assay; assay type: functional; settings: DU-145, 120 h
How it was run: (§2)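 Cancer lines were seeded at 800–6000 cells per well according to growth rate, 24 h before compound overlay. After culture, cells were fixed in situ and stained with sulforhodamine B. GI50 values were derived by curve fitting.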

[4] = Cytotoxicity against HMEC after 5 days by sulforhodamine B assay; assay type: cell-based; settings: human, HMEC cells
How it was run: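 Cells were seeded at 800–6000 per well according to growth rate, 24 h before compound overlay. After culture they were fixed in situ and stained with sulforhodamine B. GI50 was calculated by curve fitting.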

[5] = target: T1, Dual specificity protein kinase TTK (Homo sapiens, UniProt P33981); experiment: Competitive inhibition of amino terminal GST-fused full length human TTK using His6-SUMO-TTK-N as substrate by Lineweaver-Burk plot analysis in presence of ATP; settings: read-out: Ki(app)
T1 sequence (P33981 whole entry): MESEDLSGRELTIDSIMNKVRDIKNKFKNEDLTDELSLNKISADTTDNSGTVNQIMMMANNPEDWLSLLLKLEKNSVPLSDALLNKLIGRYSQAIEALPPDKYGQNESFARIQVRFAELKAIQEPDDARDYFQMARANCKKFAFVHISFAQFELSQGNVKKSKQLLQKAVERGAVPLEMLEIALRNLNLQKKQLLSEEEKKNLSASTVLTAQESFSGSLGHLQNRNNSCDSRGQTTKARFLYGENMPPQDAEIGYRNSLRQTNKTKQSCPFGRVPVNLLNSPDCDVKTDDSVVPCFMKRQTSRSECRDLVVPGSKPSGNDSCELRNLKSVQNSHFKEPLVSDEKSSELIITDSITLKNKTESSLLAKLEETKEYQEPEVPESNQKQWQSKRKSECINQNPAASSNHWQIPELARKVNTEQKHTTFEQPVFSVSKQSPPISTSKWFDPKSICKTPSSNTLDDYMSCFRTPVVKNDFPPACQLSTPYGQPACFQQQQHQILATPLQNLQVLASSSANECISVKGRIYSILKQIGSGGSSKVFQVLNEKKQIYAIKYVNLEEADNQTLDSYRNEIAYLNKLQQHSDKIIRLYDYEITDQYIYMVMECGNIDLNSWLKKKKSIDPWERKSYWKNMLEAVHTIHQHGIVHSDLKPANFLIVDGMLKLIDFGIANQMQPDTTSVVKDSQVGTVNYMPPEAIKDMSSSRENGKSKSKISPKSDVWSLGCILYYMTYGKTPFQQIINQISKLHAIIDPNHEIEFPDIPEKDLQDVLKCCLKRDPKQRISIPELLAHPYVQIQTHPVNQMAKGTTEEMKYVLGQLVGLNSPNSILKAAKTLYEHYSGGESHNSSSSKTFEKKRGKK

[6] = system: MDA-MB-468; experiment: Cytotoxicity against human MDA-MB-468 cells after 5 days by sulforhodamine B assay; assay type: functional; how it was run: as §2
[7] = Antitumor activity against human HCT116 cells xenografted in athymic CD1 nude mouse assessed as tumor growth inhibition at 35 mg/kg, po qd administered for 21 days measured 3 times per week during compound dosing relative to vehicle-treated control; assay type: functional; settings: HCT-116, 504 h, read-out: TGI
How it was run: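 HCT116 cells (5 million) were injected subcutaneously into the right flank of 6–8 week old female athymic CD-1 nude mice. At a mean tumor volume of 80–120 mm³, mice were randomized (n = 8). Tumors were measured three times weekly, volume x²y/2, and TGI was taken against vehicle.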

[8] = Plasma protein binding in dog; assay type: ADME, cell-free, Canis lupus familiaris; settings: read-out: PPB (converted)
[9] = system: Mus musculus; experiment: Toxicity in po dosed CD-1 nude mouse assessed as signs of overt toxicity administered as qd for 21 days; assay type: organism-based; settings: in vivo, 504 h
How it was run: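 Female nude mice bearing subcutaneous tumors (80–120 mm³ at randomization) received vehicle (10% NMP/40% PEG400/50% water) or compound by daily oral dosing for 21 days. Doses were the MTD and ~2/3 MTD. Body weight and tumor volume were measured three times weekly. The MTD criterion (n = 3) was no body-weight loss over 20% and not moribund.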

[10] = Toxicity in po dosed athymic CD1 nude mouse assessed as body weight loss in excess 20% and deemed moribund administered as qd for 21 days measured 3 times per week during compound dosing; assay type: organism-based; settings: in vivo
[11] = target: Maternal embryonic leucine zipper kinase (Homo sapiens, UniProt Q14680); experiment: Inhibition of human MELK by millipore radiometric assay; how it was run: as §1
Chain of Maternal embryonic leucine zipper kinase (Q14680 whole entry): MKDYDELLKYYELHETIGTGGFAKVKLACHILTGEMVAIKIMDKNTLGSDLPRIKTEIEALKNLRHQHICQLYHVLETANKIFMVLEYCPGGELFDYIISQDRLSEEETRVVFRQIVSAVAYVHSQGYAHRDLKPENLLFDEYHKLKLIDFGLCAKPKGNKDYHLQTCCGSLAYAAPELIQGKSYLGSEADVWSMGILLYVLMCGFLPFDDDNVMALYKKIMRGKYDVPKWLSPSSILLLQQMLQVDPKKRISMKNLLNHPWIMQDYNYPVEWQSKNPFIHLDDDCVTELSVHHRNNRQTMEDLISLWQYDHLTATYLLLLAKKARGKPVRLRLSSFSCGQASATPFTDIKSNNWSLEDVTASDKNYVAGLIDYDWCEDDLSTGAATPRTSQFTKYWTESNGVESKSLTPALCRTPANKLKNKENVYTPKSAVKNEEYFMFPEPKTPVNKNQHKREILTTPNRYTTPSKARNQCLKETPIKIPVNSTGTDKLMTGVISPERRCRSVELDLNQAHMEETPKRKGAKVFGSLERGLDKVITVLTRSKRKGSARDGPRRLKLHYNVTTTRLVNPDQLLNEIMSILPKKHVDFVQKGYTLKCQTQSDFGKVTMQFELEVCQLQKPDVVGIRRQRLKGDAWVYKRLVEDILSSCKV

[12] = system: SW48; experiment: Cytotoxicity against human SW48 cells after 5 days by sulforhodamine B assay; assay type: functional; settings: SW48, 120 h; how it was run: as §2
[13] = Cmax in athymic CD1 nude mouse at 10 mg/kg, po by LC-MS/MS analysis; assay type: ADME, organism-based; design: dose 10 mg/kg, route oral; settings: athymic CD1 nude, in vivo
[14] = target: Proto-oncogene tyrosine-protein kinase receptor Ret (Homo sapiens, UniProt P07949); experiment: Inhibition of human Ret by millipore radiometric assay; how it was run: as §1
Chain of Proto-oncogene tyrosine-protein kinase receptor Ret (P07949 whole entry): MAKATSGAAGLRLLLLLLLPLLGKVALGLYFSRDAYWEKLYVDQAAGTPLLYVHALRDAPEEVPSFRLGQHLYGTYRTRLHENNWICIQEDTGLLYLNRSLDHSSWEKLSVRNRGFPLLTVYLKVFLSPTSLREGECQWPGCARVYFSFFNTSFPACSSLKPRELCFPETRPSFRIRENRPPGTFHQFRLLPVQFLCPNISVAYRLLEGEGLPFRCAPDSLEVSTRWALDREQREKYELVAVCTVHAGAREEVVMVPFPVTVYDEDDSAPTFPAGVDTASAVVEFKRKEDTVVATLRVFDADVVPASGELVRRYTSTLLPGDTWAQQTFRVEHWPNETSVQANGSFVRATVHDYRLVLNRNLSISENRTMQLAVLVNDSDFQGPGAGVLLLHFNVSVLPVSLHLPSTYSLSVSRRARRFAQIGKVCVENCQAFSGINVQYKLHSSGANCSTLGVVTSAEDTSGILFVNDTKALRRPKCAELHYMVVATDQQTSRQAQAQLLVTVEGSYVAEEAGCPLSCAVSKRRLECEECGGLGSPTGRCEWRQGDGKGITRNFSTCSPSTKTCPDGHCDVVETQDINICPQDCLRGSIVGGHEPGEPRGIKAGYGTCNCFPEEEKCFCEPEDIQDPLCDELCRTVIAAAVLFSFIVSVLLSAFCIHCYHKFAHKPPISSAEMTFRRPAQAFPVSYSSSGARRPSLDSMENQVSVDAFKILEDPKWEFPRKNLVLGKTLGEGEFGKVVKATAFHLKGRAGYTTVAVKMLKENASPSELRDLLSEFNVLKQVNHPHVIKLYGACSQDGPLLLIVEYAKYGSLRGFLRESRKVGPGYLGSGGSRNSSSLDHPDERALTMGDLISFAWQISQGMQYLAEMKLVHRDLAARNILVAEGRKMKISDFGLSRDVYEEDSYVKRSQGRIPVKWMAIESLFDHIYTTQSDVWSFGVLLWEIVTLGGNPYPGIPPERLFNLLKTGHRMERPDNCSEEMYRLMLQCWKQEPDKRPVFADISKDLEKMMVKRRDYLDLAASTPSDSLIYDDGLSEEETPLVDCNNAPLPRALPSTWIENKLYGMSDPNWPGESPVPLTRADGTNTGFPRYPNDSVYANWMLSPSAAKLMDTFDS

[15] = system: HCT-116; experiment: Induction of chromosome segregation defect in human HCT116 cells assessed as anaphase and telophase cells with lagging chromosomes at 100 nM incubated for 6 hrs post double thymidine block by DAPI staining-based immunofluorescence microscopic analysis (reference value: 19 +/- 2%); assay type: functional
[16] = Half life in mouse liver microsomes at 1 uM by LC-MS analysis; assay type: ADME; settings: liver microsomes
[17] = target: Mitogen-activated protein kinase 10 (Homo sapiens, UniProt P53779); experiment: Inhibition of human JNK3 by millipore radiometric assay; how it was run: as §1
Chain of Mitogen-activated protein kinase 10 (P53779 whole entry): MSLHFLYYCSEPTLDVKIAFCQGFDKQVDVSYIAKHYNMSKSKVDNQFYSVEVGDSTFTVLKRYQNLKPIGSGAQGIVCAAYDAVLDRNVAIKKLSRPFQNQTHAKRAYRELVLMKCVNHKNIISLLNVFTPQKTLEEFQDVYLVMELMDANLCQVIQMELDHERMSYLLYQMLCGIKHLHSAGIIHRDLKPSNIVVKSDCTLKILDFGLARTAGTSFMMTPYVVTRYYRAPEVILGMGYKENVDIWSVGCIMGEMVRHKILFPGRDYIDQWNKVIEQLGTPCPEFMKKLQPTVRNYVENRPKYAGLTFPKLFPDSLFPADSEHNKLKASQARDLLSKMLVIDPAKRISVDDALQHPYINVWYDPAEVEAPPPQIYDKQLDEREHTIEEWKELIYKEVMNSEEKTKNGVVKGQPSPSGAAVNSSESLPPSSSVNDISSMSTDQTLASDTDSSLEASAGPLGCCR

[18] = Plasma protein binding in rat; assay type: ADME, cell-free; settings: read-out: PPB (converted)
[19] = Half life in rat liver microsomes at 1 uM by LC-MS analysis; assay type: ADME; settings: liver microsomes
[20] = Oral bioavailability in dog; assay type: ADME, organism-based, Canis lupus familiaris; settings: in vivo

Chain of Mast/stem cell growth factor receptor Kit (P10721 26-976 V560G limits assumed): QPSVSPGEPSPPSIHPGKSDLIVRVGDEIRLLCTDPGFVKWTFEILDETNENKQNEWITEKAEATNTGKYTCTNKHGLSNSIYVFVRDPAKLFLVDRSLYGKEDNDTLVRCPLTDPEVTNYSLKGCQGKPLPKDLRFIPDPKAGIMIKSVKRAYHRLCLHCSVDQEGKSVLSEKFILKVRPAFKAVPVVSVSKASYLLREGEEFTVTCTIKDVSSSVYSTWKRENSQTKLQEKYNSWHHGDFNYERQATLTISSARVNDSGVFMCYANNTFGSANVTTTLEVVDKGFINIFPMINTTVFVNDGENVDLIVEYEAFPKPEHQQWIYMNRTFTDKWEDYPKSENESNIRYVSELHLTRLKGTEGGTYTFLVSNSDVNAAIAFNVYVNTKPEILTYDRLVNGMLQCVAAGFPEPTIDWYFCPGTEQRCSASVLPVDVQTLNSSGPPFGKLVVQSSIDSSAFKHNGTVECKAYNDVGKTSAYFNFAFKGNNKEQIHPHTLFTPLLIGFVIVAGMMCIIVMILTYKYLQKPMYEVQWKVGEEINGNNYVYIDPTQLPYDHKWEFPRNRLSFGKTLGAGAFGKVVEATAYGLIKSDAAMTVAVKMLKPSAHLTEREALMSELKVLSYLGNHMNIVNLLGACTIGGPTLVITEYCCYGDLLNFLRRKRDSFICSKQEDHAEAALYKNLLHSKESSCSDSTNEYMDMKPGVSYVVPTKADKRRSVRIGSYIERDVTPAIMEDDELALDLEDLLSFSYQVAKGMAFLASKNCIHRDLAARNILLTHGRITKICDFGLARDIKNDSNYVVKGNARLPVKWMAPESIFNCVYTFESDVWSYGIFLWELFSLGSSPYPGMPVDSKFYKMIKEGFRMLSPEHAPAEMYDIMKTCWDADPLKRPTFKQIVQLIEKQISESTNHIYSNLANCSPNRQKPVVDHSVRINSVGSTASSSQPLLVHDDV

O=C(N[C@@H](c1ccccn1)C1CC1)c1ccc2[nH]nc(-c3ccc(N4[C@H]5CC[C@H]4CC(O)C5)cc3)c2c1 (stereo in doubt; 75)
IC50 [1]: 490 nM
IC50 [2]: 690 nM
GI50 [3]: 17 nM
GI50 at 120 h [4]: > 30000 nM
Ki [5]: 0.7 nM
GI50 [6]: 36 nM
inhibition in vivo at 35 mg/kg [7]: 77%
fraction unbound [8]: 0.114
Activity [9]: Non-toxic
MTD at 504 h [10]: 35 mg/kg
IC50 [11]: 160 nM
GI50 [12]: 19 nM
Cmax [13]: 2000 ng/mL
IC50 [14]: 2800 nM
Activity [15]: 61%
half-life at 1 µM [16]: > 1 h
IC50 [17]: 68 nM
fraction unbound [18]: 0.069
half-life at 1 µM [19]: > 1 h
bioavailability [20]: 43%
